In brackets after ≈: the same amount, converted by molar mass.
Legend:
[1] = system: Klebsiella pneumoniae; experiment: Antimicrobial activity against Klebsiella pneumoniae ATCC 10031 by agar dilution method; type: functional; settings: Klebsiella pneumoniae, ATCC 10031; read-out: MIC
Outline: (§1)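 Read-out is the minimal inhibitory concentration, found by agar dilution against the named strain.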

[2] = target: Bacterial 70S ribosome (Bacteria) (UniProt P0A7V0+P60723+P0AG67+P0A7R5+P0A7R9+P0A7S3+P0A7S9+P0AG59+P0ADZ4+P0A7T3+P0AG63+P0A7T7+P0A7U3+P0A7U7+P68679+P0A7V3+P0A7V8+P0A7W1+P02358+P02359+P0A7W7+P0A7X3+P0A7J3+P0A7J7+P0AA10+P0ADY3+P02413+P0ADY7+P0AG44+P0C018+P0A7K6+P0A7L0+P0A7L3+P0AG48+P61175+P0ADZ0+P60624+P68919+P0A7L8+P0A7M2+P0A7M6+P60422+P0AG51+P0A7N1+P0A7M9+P0A7N4+P0A7N9+P0A7P5+P0A7Q1+Q2EEQ2+P0A7Q6+P60438+P62399+P0AG55+P0A7K2); experiment: (§2) Displacement of [14C]erythromycin from Escherichia coli ribosomes after 30 mins by scintillation spectrometer analysis
Outline: (§3)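 NH4Cl-washed E. coli ribosomes with [14C]erythromycin A and varied competitor concentrations in 0.01 M Tris-HCl pH 7.2, 0.1 M KCl, 0.004 M MgCl2, 0.01 M NH4Cl. Incubated 30 min at 24 °C, stopped by dilution in cold Tris/KCl/MgCl2 buffer, membrane-filtered, washed three times, dried, scintillation counted. Reports the concentration giving 50% inhibition of binding.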

[3] = target: Bacterial 70S ribosome; experiment: as §2; outline: as §3
[4] = system: Bacillus spizizenii; experiment: Antimicrobial activity against Bacillus subtilis ATCC 6633 by agar dilution method; type: functional; settings: Bacillus spizizenii, ATCC 6633; read-out: MIC; outline: as §1
[5] = system: Staphylococcus aureus; experiment: Antimicrobial activity against Staphylococcus aureus ATCC 6538P by agar dilution method; type: functional; settings: Staphylococcus aureus, ATCC 6538P; read-out: MIC; outline: as §1

SMILES | MIC [1] [µg/mL] | pK50 [2] | IC50 [3] [nM] | MIC [4] [µg/mL] | MIC [5] [µg/mL]
CCCC(=O)O[C@H]1[C@H](C)O[C@@H](O[C@H]2[C@H](N(C)C)[C@@H](OC(=O)CC)[C@H](O[C@H]3[C@@H](CC=O)C[C@@H](C)[C@@H](O)/C=C/C=C/C[C@@H](C)OC(=O)C[C@@H](O)[C@@H]3OC)O[C@@H]2C)C[C@@]1(C)O | 12.5 (≈ 15.1 µM) | 4.9 | 13800 | 1.6 (≈ 1.93 µM) | 0.8 (≈ 0.966 µM)
CO[C@@H]1[C@@H](O[C@@H]2O[C@H](C)[C@@H](O[C@H]3C[C@@](C)(O)[C@@H](OC(=O)CC(C)C)[C@H](C)O3)[C@H](N(C)C)[C@H]2OC(C)=O)[C@@H](CC=O)C[C@@H](C)[C@@H](OC(C)=O)/C=C/C=C/C[C@@H](C)OC(=O)C[C@H]1OC(C)=O | 100 (≈ 110 µM) | 4.7 | 21400 | 1.6 (≈ 1.75 µM) | 1.6 (≈ 1.75 µM)
CO[C@@H]1[C@@H](O[C@@H]2O[C@H](C)[C@@H](O[C@H]3C[C@@](C)(O)[C@@H](OC(=O)CC(C)C)[C@H](C)O3)[C@H](N(C)C)[C@H]2O)[C@@H](CC=O)C[C@@H](C)[C@@H](OC(=O)C(Cl)Cl)/C=C/C=C/C[C@@H](C)OC(=O)C[C@H]1OC(C)=O | 50 (≈ 53.3 µM) | 5.9 | 1400 | 0.8 (≈ 0.852 µM) | 1.6 (≈ 1.7 µM)
CCCC(=O)O[C@H]1[C@H](C)O[C@@H](O[C@H]2[C@H](N(C)C)[C@@H](O)[C@H](O[C@H]3[C@@H](CC=O)C[C@@H](C)[C@@H](OC(=O)CCl)/C=C/C=C/C[C@@H](C)OC(=O)C[C@@H](O)[C@@H]3OC)O[C@@H]2C)C[C@@]1(C)O | 25 (≈ 29.5 µM) | 6 | 900 | 0.4 (≈ 0.471 µM) | 1.6 (≈ 1.89 µM)
CCCC(=O)O[C@H]1[C@H](C)O[C@@H](O[C@H]2[C@H](N(C)C)[C@@H](O)[C@H](O[C@H]3[C@@H](CC=O)C[C@@H](C)[C@@H](OC(C)=O)/C=C/C=C/C[C@@H](C)OC(=O)C[C@@H](OC(C)=O)[C@@H]3OC)O[C@@H]2C)C[C@@]1(C)O | 100 (≈ 117 µM) | 5.7 | 2200 | 0.8 (≈ 0.935 µM) | 1.6 (≈ 1.87 µM)
CC[C@H]1OC(=O)[C@H](C)[C@@H](O[C@H]2C[C@@](C)(OC)[C@@H](O)[C@H](C)O2)[C@H](C)[C@@H](O[C@@H]2O[C@H](C)C[C@H](N(C)C)[C@H]2O)[C@](C)(O)C[C@@H](C)C(=O)[C@H](C)[C@@H](O)[C@]1(C)O [ERYTHROMYCIN] | 6.3 (≈ 8.58 µM) | 6.1 | 750 | 0.2 (≈ 0.273 µM) | 0.4 (≈ 0.545 µM)
CCCC(=O)O[C@H]1/C=C/C=C/C[C@@H](C)OC(=O)C[C@@H](O)[C@H](OC)[C@@H](O[C@@H]2O[C@H](C)[C@@H](O[C@H]3C[C@@](C)(O)[C@@H](OC(=O)CCC)[C@H](C)O3)[C@H](N(C)C)[C@H]2O)[C@@H](CC=O)C[C@H]1C | 50 (≈ 59.4 µM) | 6 | 900 | 1.6 (≈ 1.9 µM) | 1.6 (≈ 1.9 µM)
CO[C@@H]1[C@@H](O[C@@H]2O[C@H](C)[C@@H](O[C@H]3C[C@@](C)(O)[C@@H](OC(=O)CC(C)C)[C@H](C)O3)[C@H](N(C)C)[C@H]2O)[C@@H](CC=O)C[C@@H](C)[C@@H](OC(C)=O)/C=C/C=C/C[C@@H](C)OC(=O)C[C@H]1O | 50 (≈ 60.4 µM) | 6 | 1100 | 0.8 (≈ 0.966 µM) | 1.6 (≈ 1.93 µM)
CCCC(=O)O[C@H]1[C@H](C)O[C@@H](O[C@H]2[C@H](N(C)C)[C@@H](OC(C)=O)[C@H](O[C@H]3[C@@H](CC=O)C[C@@H](C)[C@@H](OC(C)=O)/C=C/C=C/C[C@@H](C)OC(=O)C[C@@H](O)[C@@H]3OC)O[C@@H]2C)C[C@@]1(C)O | 100 (≈ 117 µM) | 4.6 | 23400 | 0.8 (≈ 0.935 µM) | 1.6 (≈ 1.87 µM)

Reference: ChEMBL document CHEMBL3244414, “Structure-activity relationships among the O-acyl derivatives of leucomycin. Correlation of minimal inhibitory concentrations with binding to Escherichia coli ribosomes” (J Med Chem, 1977)
